Results from ChEMBL document CHEMBL2346620, “Design, synthesis and antithrombotic evaluation of novel dabigatran prodrugs containing methyl ferulate” (Bioorg Med Chem Lett, 2013).
pIC50, pKi: −log10 of the molar value. Activity calls are given as the source filed them. The rule behind the calls is not given here.

What was measured:
Platelet [1] = assay: Inhibition of thrombin-induced rabbit platelet aggregation compound pre-incubated in rabbit liver microsomal suspension; type: functional, microsomes, Microsome; conditions: Oryctolagus cuniculus
In short: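 Each compound was first incubated in rabbit liver microsomal suspension, then tested in rabbit platelet aggregation induced by thrombin. IC50 is the concentration giving half-maximal inhibition of aggregation. Mean ± SD of six independent experiments.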

Platelet [2] = assay: Inhibition of ADP-induced rabbit platelet aggregation compound pre-incubated in rabbit liver microsomal suspension; type: functional, microsomes, Microsome; conditions: Oryctolagus cuniculus
In short: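 Before the in vitro assay, prodrugs were incubated in rabbit liver microsomal suspension. Rabbit platelet aggregation was then induced with ADP. IC50 is the drug concentration giving half-maximal inhibition of aggregation. Mean ± SD from six independent experiments.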

Rattus norvegicus = assay: Antithrombotic activity in intragastrically dosed rat venous thrombosis model; type: functional; conditions: po
In short: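 Reyers rat venous thrombosis model with intragastric dosing over 0.1–20 mg/kg, and a vehicle-treated control group. Read-out is dry clot weight. Eight animals per group, mean ± SD. ED50 is taken from the dose–response curve of clot weight against log dose (μmol/kg).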

Prothrombin = Prothrombin (Homo sapiens, UniProt P00734); assay: Binding affinity to human thrombin

Compound	pIC50 (Platelet [1])	also measured
COC(=O)/C=C/c1ccc(OC(=O)CCN(C(=O)c2ccc3c(c2)nc(CNc2ccc(/C(N)=N\C(=O)OC(C)C)cc2)n3C)c2ccccn2)c(OC)c1	6.11	–
COC(=O)/C=C/c1ccc(OC(=O)CCN(C(=O)c2ccc3c(c2)nc(CNc2ccc(/C(N)=N\C(=O)OCc4ccccc4)cc2)n3C)c2ccccn2)c(OC)c1	6.16	–
COC(=O)/C=C/c1ccc(OC(=O)CCN(C(=O)c2ccc3c(c2)nc(CNc2ccc(/C(N)=N\C(=O)OC)cc2)n3C)c2ccccn2)c(OC)c1	6.08	–
COc1cc(/C=C/C(=O)O)ccc1O [FERULATE]	–	pIC50 (Platelet [2]): 2.57

More lines, in order of rising pIC50 (Platelet [1]), values ahead:

pIC50 (Platelet [1])	Compound	also measured
6.22	COC(=O)/C=C/c1ccc(OC(=O)CCN(C(=O)c2ccc3c(c2)nc(CNc2ccc(/C(N)=N\C(=O)OC(C)(C)C)cc2)n3C)c2ccccn2)c(OC)c1	–
6.34	CCOC(=O)/N=C(/N)c1ccc(NCc2nc3cc(C(=O)N(CCC(=O)Oc4ccc(/C=C/C(=O)OC)cc4OC)c4ccccn4)ccc3n2C)cc1	–
6.47	CCCCCCOC(=O)NC(=N)c1ccc(NCc2nc3cc(C(=O)N(CCC(=O)OCC)c4ccccn4)ccc3n2C)cc1 [DABIGATRAN ETEXILATE]	inhibition (Platelet [2]; Microsome): inactive; ED50 (Rattus norvegicus): 7.8 µmol/kg; pKi (Prothrombin): 8.35
6.54	CCCCCCOC(=O)/N=C(/N)c1ccc(NCc2nc3cc(C(=O)N(CCC(=O)Oc4ccc(/C=C/C(=O)OC)cc4OC)c4ccccn4)ccc3n2C)cc1	pIC50 (Platelet [2]): 2.24; ED50 (Rattus norvegicus): 3.7 µmol/kg
6.69	CCCCCOC(=O)/N=C(/N)c1ccc(NCc2nc3cc(C(=O)N(CCC(=O)Oc4ccc(/C=C/C(=O)OC)cc4OC)c4ccccn4)ccc3n2C)cc1	–
